MIC and IC50 data for 68 molecules are collected here from ChEMBL document CHEMBL3576786, “Discovery of target based novel pyrrolyl phenoxy derivatives as antimycobacterial agents: an in silico approach” (Eur J Med Chem, 2015).

The subject of experiment [1] is Mycobacterium tuberculosis. The experiment is described as follows: Antimycobacterial activity against Mycobacterium tuberculosis H37Rv assessed as inhibition of bacterial growth after 5 days by Microplate Alamar Blue Assay. It is filed as functional. As to conditions: 120 h. For orientation: Alamar Blue is a resazurin reagent that responds to reducing activity.
For experiment [2], the system named is Vero. The experiment is described as follows: Cytotoxicity against African green monkey Vero cells assessed as inhibition of cell proliferation by MTT assay. It is filed as cell-based. The conditions noted are these: Chlorocebus sabaeus. The method, boiled down:
(§1)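 MTT read-out; IC50 taken as the concentration giving a 50% drop in optical density of treated cells relative to untreated cells.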

Experiment [3] concerns A549. The experiment is described as follows: Cytotoxicity against human A549 assessed as inhibition of cell proliferation by MTT assay. It counts as cell-based. A digest of the protocol:
as §1
A general note: Tetrazolium assays rely on reduction of a dye to a coloured formazan, in cell work by metabolically active cells.

≈ marks a conversion by molar mass, not a printed value.

Turning to `CCOc1cc(C=O)ccc1OCCCOc1ccc(-n2cccc2)cc1`, the MIC (as a rule, the lowest concentration found to suppress growth) in experiment [1] is 3.12 µg/mL (≈ 8.55 µM). Further, the IC50 (in general, the concentration that inhibits the measured activity by half) in experiment [2] worked out at 215 µM; in experiment [3], 223 µM.
With `Nc1ccc(OCCOc2ccc(-n3cccc3)cc2)cc1`, the MIC in experiment [1] was 100 µg/mL (≈ 340 µM).
Turning to `Clc1ccccc1OCCOc1ccc(-n2cccc2)cc1`, in experiment [1], the MIC was 25 µg/mL (≈ 79.7 µM).
Same read-out and setting: with `Oc1cc(OCCCOc2ccc(-n3cccc3)cc2)ccc1Cl` the figure was 6.25 µg/mL (≈ 18.2 µM); with `c1ccn(-c2ccc(OCCOc3ccc(-n4cccc4)cc3)cc2)c1`, 6.25 µg/mL (≈ 18.1 µM).
Turning to `Nc1cccc(OCCCOc2ccc(-n3cccc3)cc2)c1`, the MIC in experiment [1] was 100 µg/mL (≈ 324 µM).
Take `Cc1ccc(OCCOc2ccc(-n3cccc3)cc2)c(C)c1`: the MIC in experiment [1] was 12.5 µg/mL (≈ 40.7 µM).
Same read-out and setting: with `Fc1ccc(OCCCOc2ccc(-n3cccc3)cc2)cc1` the figure was 6.25 µg/mL (≈ 20.1 µM); with `N#Cc1ccc(OCCOc2ccc(-n3cccc3)cc2)cc1`, 6.25 µg/mL (≈ 20.5 µM); with `Cc1cccc(OCCCOc2ccc(-n3cccc3)cc2)c1`, 25 µg/mL (≈ 81.3 µM).
As for `Cc1ccc(C)c(OCCCOc2ccc(-n3cccc3)cc2)c1`, in experiment [1], the MIC worked out at 25 µg/mL (≈ 77.8 µM).
Same read-out and setting: with `COc1cc(C=O)ccc1OCCOc1ccc(-n2cccc2)cc1` the figure was 6.25 µg/mL (≈ 18.5 µM); with `Oc1ccccc1OCCCOc1ccc(-n2cccc2)cc1`, 12.5 µg/mL (≈ 40.4 µM).
Same read-out and setting: with `Brc1ccc(OCCCOc2ccc(-n3cccc3)cc2)cc1` the figure was 6.25 µg/mL (≈ 16.8 µM); with `Cc1ccccc1OCCOc1ccc(-n2cccc2)cc1`, 25 µg/mL (≈ 85.2 µM); with `O=[N+]([O-])c1ccc(OCCOc2ccc(-n3cccc3)cc2)c([N+](=O)[O-])c1`, 100 µg/mL (≈ 271 µM).
Same read-out and setting: with `Cc1ccc(C)c(OCCOc2ccc(-n3cccc3)cc2)c1` the figure was 25 µg/mL (≈ 81.3 µM).
Turning to `Oc1cc(OCCOc2ccc(-n3cccc3)cc2)ccc1Cl`, the MIC in experiment [1] was 6.25 µg/mL (≈ 19 µM).
Still for that read-out and setting: as for `Cc1ccccc1OCCCOc1ccc(-n2cccc2)cc1`, the figure is 25 µg/mL (≈ 81.3 µM); as for `Oc1ccc(OCCOc2ccc(-n3cccc3)cc2)cc1`, 12.5 µg/mL (≈ 42.3 µM).
In the case of `Oc1cc(O)cc(OCCCOc2ccc(-n3cccc3)cc2)c1`, the MIC in experiment [1] came to 3.12 µg/mL (≈ 9.6 µM). In addition, the figures for the IC50 in experiment [2] and in experiment [3] were 220 µM and 227 µM, respectively.
As for `Clc1ccc(OCCCOc2ccc(-n3cccc3)cc2)cc1`, the MIC in experiment [1] was determined as 6.25 µg/mL (≈ 19.1 µM).
With `c1ccc2cc(OCCOc3ccc(-n4cccc4)cc3)ccc2c1`, the MIC in experiment [1] is 3.12 µg/mL (≈ 9.49 µM). For the same molecule, the figures for the IC50 in experiment [2] and in experiment [3] were 231 µM and 233 µM, respectively.
As for `Oc1ccccc1OCCOc1ccc(-n2cccc2)cc1`, the MIC in experiment [1] is 12.5 µg/mL (≈ 42.3 µM).
Same read-out and setting: as for `Ic1ccc(OCCOc2ccc(-n3cccc3)cc2)cc1`, the figure is 12.5 µg/mL (≈ 30.8 µM).
As to `NNC(=O)c1ccncc1` [ISONIAZID], the MIC in experiment [1] came to 0.25 µg/mL (≈ 1.82 µM). For the same molecule, the IC50 in experiment [2] and in experiment [3] was above 450 µM each time.
Consider `Nc1cccc(OCCOc2ccc(-n3cccc3)cc2)c1`, for which the MIC in experiment [1] amounted to 100 µg/mL (≈ 340 µM).
The same measure, in the same setting: as for `Cc1ccc(OCCCOc2ccc(-n3cccc3)cc2)cc1`, the figure is 12.5 µg/mL (≈ 40.7 µM); as for `Clc1ccc(OCCOc2ccc(-n3cccc3)cc2)cc1`, 12.5 µg/mL (≈ 39.8 µM).
The same measure, in the same setting: with `O=[N+]([O-])c1ccc(OCCCOc2ccc(-n3cccc3)cc2)c([N+](=O)[O-])c1` the figure was 100 µg/mL (≈ 261 µM); with `Brc1cccc(OCCOc2ccc(-n3cccc3)cc2)c1`, 25 µg/mL (≈ 69.8 µM).
For `c1ccc2cc(OCCCOc3ccc(-n4cccc4)cc3)ccc2c1`, the MIC in experiment [1] was 3.12 µg/mL (≈ 9.1 µM). For the same molecule, the IC50 in experiment [2] is 238 µM; in experiment [3] it was 235 µM.
`Clc1cccc(OCCCOc2ccc(-n3cccc3)cc2)c1`: the MIC in experiment [1] stood at 50 µg/mL (≈ 153 µM).
`c1ccc2c(OCCCOc3ccc(-n4cccc4)cc3)cccc2c1`: the MIC in experiment [1] turned out to be 1.6 µg/mL (≈ 4.66 µM). In addition, the IC50 turned out to be 240 µM in experiment [2] and 243 µM in experiment [3].
`Clc1ccccc1OCCCOc1ccc(-n2cccc2)cc1`: in experiment [1], the MIC amounted to 25 µg/mL (≈ 76.3 µM).
The same measure, in the same setting: with `Oc1cccc(OCCCOc2ccc(-n3cccc3)cc2)c1` the figure was 12.5 µg/mL (≈ 40.4 µM).
As for `Oc1cc(O)cc(OCCOc2ccc(-n3cccc3)cc2)c1`, the MIC in experiment [1] was found to be 3.12 µg/mL (≈ 10 µM). Also, the IC50 was 231 µM in experiment [2] and 237 µM in experiment [3].
On to `Cc1cccc(OCCOc2ccc(-n3cccc3)cc2)c1`, for which the MIC in experiment [1] came out at 25 µg/mL (≈ 85.2 µM).
The same measure, in the same setting: with `O=[N+]([O-])c1ccc(OCCOc2ccc(-n3cccc3)cc2)cc1` the figure was 50 µg/mL (≈ 154 µM); with `Oc1cccc(OCCOc2ccc(-n3cccc3)cc2)c1`, 6.25 µg/mL (≈ 21.2 µM).
As for `Brc1ccccc1OCCCOc1ccc(-n2cccc2)cc1`, in experiment [1], the MIC stood at 25 µg/mL (≈ 67.2 µM).
The same measure, in the same setting: with `Brc1cccc(OCCCOc2ccc(-n3cccc3)cc2)c1` the figure was 25 µg/mL (≈ 67.2 µM); with `Cc1cc(C)cc(OCCCOc2ccc(-n3cccc3)cc2)c1`, 25 µg/mL (≈ 77.8 µM).
Take `COc1cc(C=O)ccc1OCCCOc1ccc(-n2cccc2)cc1`: in experiment [1], the MIC turned out to be 3.12 µg/mL (≈ 8.89 µM). Besides, the figures for the IC50 in experiment [2] and in experiment [3] were 212 µM and 210 µM, respectively.
Regarding `Brc1ccccc1OCCOc1ccc(-n2cccc2)cc1`, the MIC in experiment [1] is 25 µg/mL (≈ 69.8 µM).
Still for that read-out and setting: with `c1ccn(-c2ccc(OCCCOc3ccc(-n4cccc4)cc3)cc2)c1` the figure was 6.25 µg/mL (≈ 17.4 µM).
On the same count and under the same terms, as for `Cc1cc(C)cc(OCCOc2ccc(-n3cccc3)cc2)c1`, the figure is 50 µg/mL (≈ 163 µM); as for `O=[N+]([O-])c1ccc(OCCCOc2ccc(-n3cccc3)cc2)cc1`, 100 µg/mL (≈ 296 µM); as for `Oc1cc(Cl)ccc1Oc1ccc(Cl)cc1Cl` [TRICLOSAN], 10 µg/mL (≈ 34.5 µM).
Take `Brc1ccc(OCCOc2ccc(-n3cccc3)cc2)cc1`: the MIC in experiment [1] stood at 12.5 µg/mL (≈ 34.9 µM).
The same measure, in the same setting: as for `Cc1ccc(C)n1-c1ccc(OCCOc2ccc(-n3cccc3)cc2)cc1`, the figure is 6.25 µg/mL (≈ 16.8 µM); as for `Clc1cccc(OCCOc2ccc(-n3cccc3)cc2)c1`, 25 µg/mL (≈ 79.7 µM); as for `Ic1ccc(OCCCOc2ccc(-n3cccc3)cc2)cc1`, 12.5 µg/mL (≈ 29.8 µM).
As for `c1ccc2c(OCCOc3ccc(-n4cccc4)cc3)cccc2c1`, the MIC in experiment [1] was determined as 3.12 µg/mL (≈ 9.49 µM). Further, the IC50 turned out to be 220 µM in experiment [2] and 215 µM in experiment [3].
On to `O=Cc1ccc(OCCCOc2ccc(-n3cccc3)cc2)cc1`, for which the MIC in experiment [1] was 12.5 µg/mL (≈ 38.9 µM).
In the case of `CCOc1cc(C=O)ccc1OCCOc1ccc(-n2cccc2)cc1`, in experiment [1], the MIC was determined as 3.12 µg/mL (≈ 8.89 µM). Moreover, the IC50 in experiment [2] was found to be 211 µM; in experiment [3], 217 µM.
As for `O=Cc1ccc(OCCOc2ccc(-n3cccc3)cc2)cc1`, the MIC in experiment [1] was determined as 12.5 µg/mL (≈ 40.7 µM).
Same read-out and setting: with `c1ccc(OCCCOc2ccc(-n3cccc3)cc2)cc1` the figure was 50 µg/mL (≈ 170 µM); with `Fc1ccc(OCCOc2ccc(-n3cccc3)cc2)cc1`, 6.25 µg/mL (≈ 21 µM); with `Cc1ccc(OCCCOc2ccc(-n3cccc3)cc2)c(C)c1`, 25 µg/mL (≈ 77.8 µM).
For `Cc1ccc(C)n1-c1ccc(OCCCOc2ccc(-n3cccc3)cc2)cc1`, in experiment [1], the MIC was found to be 3.12 µg/mL (≈ 8.09 µM). Moreover, the IC50 in experiment [2] is 235 µM; in experiment [3] it was 237 µM.
On to `Nc1ccc(OCCCOc2ccc(-n3cccc3)cc2)cc1`, for which, in experiment [1], the MIC was found to be 50 µg/mL (≈ 162 µM).
Still for that read-out and setting: as for `c1ccc(OCCOc2ccc(-n3cccc3)cc2)cc1`, the figure is 50 µg/mL (≈ 179 µM).
On the same count and under the same terms, with `N#Cc1ccc(OCCCOc2ccc(-n3cccc3)cc2)cc1` the figure was 6.25 µg/mL (≈ 19.6 µM); with `Nc1ccccc1OCCOc1ccc(-n2cccc2)cc1`, 100 µg/mL (≈ 340 µM).
On to `Cc1ccc(OCCOc2ccc(-n3cccc3)cc2)cc1`, for which, in experiment [1], the MIC amounted to 25 µg/mL (≈ 85.2 µM).
The same measure, in the same setting: with `Nc1ccccc1OCCCOc1ccc(-n2cccc2)cc1` the figure was 100 µg/mL (≈ 324 µM); with `Oc1ccc(OCCCOc2ccc(-n3cccc3)cc2)cc1`, 12.5 µg/mL (≈ 40.4 µM).
